Experimental data from different studies.
Compare with care: the assays were run in different laboratories.
HDAC7: Histone deacetylase 7 (HDAC7, Homo sapiens, UniProt Q8WUI4)
MMP2: 72 kDa type IV collagenase (MMP2, Homo sapiens, UniProt P08253)
CNR2: Cannabinoid receptor 2 (CNR2, Homo sapiens, UniProt P34972)
ADRB2: Beta-2 adrenergic receptor (ADRB2, Homo sapiens, UniProt P07550)
Akr1b1: Aldo-keto reductase family 1 member B1 (Akr1b1, Rattus norvegicus, UniProt P07943)

Structure (SMILES) | target | observed | action | method | pH | notes | IC50
CCCN(CCCCOCCOCCOCCOCC(=O)N[C@H](C(=O)N1C[C@H](O)C[C@H]1C(=O)NCc1ccc(-c2scnc2C)cc1)C(C)(C)C)C[C@@H](C)NC(=O)c1ccc(-c2noc(C(F)(F)F)n2)cc1 | HDAC7 | enzyme activity | inhibitor | fluorescence | – | – | 130 nM
CCC1(c2ccc(C)cc2)C(=O)N(C(=O)OC(C)C)N1C(=O)OC(C)C (stereo not shown) | Protein phosphatase methylesterase 1 (Mus musculus, UniProt Q8BVQ5) | enzyme activity | inhibitor | – | – | – | 1300 nM
Cc1noc(-c2cc3cc(-c4nc(C(=O)NCc5ccc(=O)[nH]c5)[nH]c4C)ccc3[nH]2)n1 | MMP2 | enzyme activity | inhibitor | – | – | – | > 24000 nM
O=C(c1ccc(Cl)s1)N(CCN1CCCC1)c1nc2ccccc2s1 | Short transient receptor potential channel 6 (Trpc6, Mus musculus, UniProt Q61143) | calcium signal | – | fluorescence | – | – | 8800 nM
O=[N+]([O-])C1=Cc2ccccc2OC1C(F)(F)F (stereo not shown) | P2Y purinoceptor 6 (P2RY6, Homo sapiens, UniProt Q15077) | calcium signal | antagonist | fluorescence | – | – | 2620 nM
Cc1csc(COCC(=O)C23CC4CC(CC(C4)C2)C3)n1 | 11-beta-hydroxysteroid dehydrogenase 1 (HSD11B1, Homo sapiens, UniProt P28845) | enzyme activity in cells | inhibitor | – | – | – | 71 nM
CC/C(=C(\c1ccc(O)cc1)c1ccc(OCCN(C)C)cc1)c1ccccc1 | Histone-lysine N-methyltransferase SETD7 (SETD7, Homo sapiens, UniProt Q8WTS6) | enzyme activity | inhibitor | – | – | – | > 333000 nM
Nc1ccc(-c2ccncc2)cc1NC(=O)N1CCCC1 | HDAC7 | enzyme activity | inhibitor | – | – | – | > 33300 nM
CC(C)(C)n1nc(-c2cnc3cc(OC4CC4)ccc3c2)c(C(N)=O)c1N | Casein kinase I isoform alpha (CSNK1A1, Homo sapiens, UniProt P48729) | cell-free assay | inhibitor | – | – | – | 2910 nM
Cc1ccc(NC(=O)c2nc(-c3ccc(Cl)cc3Cl)n(-c3ccc(OS(=O)(=O)CCC(F)(F)F)cc3)c2C)nc1 | CNR2 | GTPγS binding | antagonist | – | – | cell membranes | 400 nM
Cn1nc(C(=O)NCc2ccc(C(=O)O)cc2)cc1-c1ccc2[nH]c(-c3cncnc3)cc2c1 | MMP2 | enzyme activity | inhibitor | – | – | – | > 20000 nM
Cc1c(C(=O)N[C@H]2CCC[C@H](O)C2)nc(-c2ccc(Cl)cc2Cl)n1-c1ccc(OS(=O)(=O)CCC(F)(F)F)cc1 (relative stereo) | CNR2 | GTPγS binding | antagonist | – | – | cell membranes | 425 nM
CCN(CC)CCNC(=O)c1cc(Cl)c(N)cc1OC | ADRB2 | ligand displacement | – | radioligand | – | cell membranes | 67400 nM
CC[C@H](C)[C@H](NC(C)=O)C(=O)N[C@@H](CCC(=O)O)C(=O)N[C@H](C(=O)N[C@H](C=O)CC(=O)O)[C@@H](C)O | Caspase-2 (Homo sapiens, UniProt P42575) | enzyme activity | inhibitor | – | – | – | 109 nM
Cn1cc(-c2cc3cc(-c4cc(C(=O)NCc5ccc(C(=O)O)cc5)nn4C)ccc3[nH]2)cn1 | MMP2 | enzyme activity | inhibitor | – | – | – | > 20000 nM
COc1ccc2nc(/N=C3/NC(=O)C(=Cc4cc(OC)c(O)c(OC)c4)S3)sc2c1 | Akr1b1 | enzyme activity | inhibitor | absorbance | pH 6.2 | – | 10500 nM
Cn1c(=O)c([N+](=O)[O-])c(Cl)c2ccccc21 | Adenylate cyclase type 8 (Homo sapiens, UniProt P40145) | cAMP | inhibitor | – | – | – | 1600 nM
COc1ccc2nc(/N=C3/NC(=O)C(=Cc4ccc(O)c(OC)c4)S3)sc2c1 | Akr1b1 | enzyme activity | inhibitor | absorbance | pH 6.2 | – | 830 nM
CN(C)CCC1(c2ccc(Cl)cc2)Cc2ccccc2C(=O)O1 (stereo not shown) | ADRB2 | ligand displacement | – | radioligand | – | cell membranes | 86800 nM
